Test results: ChEMBL document CHEMBL1145096, “Synthesis and cytotoxic activity of two novel 1-dodecylthio-2-decyloxypropyl-3-phosphatidic acid conjugates with gemcitabine and cytosine arabinoside” (J Med Chem, 2003)

Tests used:
[1] = tested on: BG-1 cell line; assay: Inhibitory activity against BG-1 (human, […] adenocarcinoma) cell line; assay type: functional, cell-based
Summary of the method: (§1)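 Cells kept in log phase in RPMI-1640 with 10% FBS and 1% penicillin-streptomycin, humidified 5% CO2/95% air, 37 °C. Viability read by CellTiter 96 aqueous proliferation assay (microplate optical density). Drug-treated optical densities compared with untreated controls; IC50 obtained by nonlinear regression.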

[2] = tested on: CEM-SS; assay: Inhibitory activity against CEM-SS (human T-4 lymphoblastoid clone) cell line; assay type: functional, cell-based; summary of the method: as §1
[3] = tested on: BXPC-3; assay: Inhibitory activity against BxPC3 (human,pancreas,adenocarcinoma) cell line; assay type: functional, cell-based
Summary of the method: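 BxPC3 grown in log phase in RPMI-1640 plus 10% FBS, 10 mM HEPES, 1.5 g/L NaHCO3, sodium pyruvate and 1% penicillin-streptomycin, at 37 °C under 5% CO2. CellTiter 96 aqueous proliferation readout by optical density. Treated wells compared with untreated controls; IC50 from nonlinear regression.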

[4] = tested on: HT-29; assay: Inhibitory activity against HT-29 (human,colon,adenocarcinoma) cell line; assay type: functional, cell-based
Summary of the method: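 Colon line kept in log phase in McCoy's 5A modified medium with 10% FBS and 1% penicillin-streptomycin, 37 °C, 5% CO2 humidified. Proliferation measured by CellTiter 96 aqueous assay (optical density) against untreated cells; IC50 fitted by nonlinear regression.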

[5] = tested on: HeLa; assay: Inhibitory activity against HeLa (human, epitheloid carcinoma, cervix) cell line; assay type: functional, cell-based
Summary of the method: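 HeLa maintained in log phase in DMEM, 10% FBS, 1% penicillin-streptomycin, humidified 5% CO2 at 37 °C. Growth quantified with CellTiter 96 aqueous assay by microplate optical density. Values expressed relative to untreated controls; IC50 by nonlinear regression.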

[6] = tested on: MCF7; assay: Inhibitory activity against MCF-7/WT-2'' (human, breast carcinoma) cell line; assay type: functional, cell-based
Summary of the method: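 MCF7/WT-2' grown in log phase in D-MEM/F-12 with 10% FBS, 10 μg/mL insulin and 1% penicillin-streptomycin, 37 °C, 5% CO2. Read-out was CellTiter 96 aqueous proliferation assay (optical density) versus untreated control. IC50 derived by nonlinear regression.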

[7] = tested on: SK-LU-1; assay: Inhibitory activity against SK-LU-1 (human,lung,adenocarcinoma) cell line; assay type: functional, cell-based
Summary of the method: (§2)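 Maintained in log phase in MEM with 10% FBS and 1% penicillin-streptomycin at 37 °C in humidified 5% CO2. Cell proliferation read with CellTiter 96 aqueous assay by optical density. Treated versus untreated control; IC50 calculated by nonlinear regression.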

[8] = tested on: U373 MG; assay: Inhibitory activity against U373-MG (human, glioblastoma) cell line; assay type: functional, cell-based, U-373MG ATCC; summary of the method: as §2
[9] = tested on: HL-60; assay: Inhibitory activity against HL-60 (human, promyelocytic leukemia) cell line; assay type: functional, cell-based; summary of the method: as §1
[10] = tested on: SCC-25; assay: Inhibitory activity against SCC-25 (human, squamous cell carcinoma, tongue) cell line; assay type: functional, cell-based
Summary of the method: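 SCC-25 cultured in log phase in DMEM with 10% FBS, 400 ng/mL hydrocortisone and 1% penicillin-streptomycin, humidified 5% CO2/95% air, 37 °C. CellTiter 96 aqueous assay, optical density compared with untreated cells; IC50 from nonlinear regression.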

Nc1ccn([C@@H]2O[C@H](CO)[C@@H](O)C2(F)F)c(=O)n1 [GEMCITABINE]
IC50 [1]: 680 nM
IC50 [2]: 30 nM
IC50 [3]: 160 nM
IC50 [4]: 43 nM
IC50 [5]: 8 nM
IC50 [6]: 1660 nM
IC50 [7]: 55 nM
IC50 [8]: 130 nM
IC50 [9]: 330 nM
IC50 [10]: 47 nM

CCCCCCCCCCCCSCC(COP(=O)(O)OC[C@H]1O[C@@H](n2ccc(N)nc2=O)C(F)(F)[C@@H]1O)OCCCCCCCCCC (some centres not stated)
IC50 [1]: 1840 nM
IC50 [2]: 600 nM
IC50 [3]: 1590 nM
IC50 [4]: 750 nM
IC50 [5]: 690 nM
IC50 [6]: 1730 nM
IC50 [7]: 1120 nM
IC50 [8]: 290 nM
IC50 [9]: 1800 nM
IC50 [10]: 590 nM

Nc1ccn([C@@H]2O[C@H](CO)[C@@H](O)[C@@H]2O)c(=O)n1 [CYTARABINE]
IC50 [9]: 760 nM

CCCCCCCCCCCCSCC(COP(=O)(O)OCC1OC(n2ccc(N)nc2=O)[C@@H](O)C1O)OCCCCCCCCCC (some centres not stated)
IC50 [9]: 67300 nM
